High-throughput results: PubChem, Sanford-Burnham Center for Chemical Genomics
Scp1 inh – Scp-1 (human) phosphatase inhibition | Q9GZU7 | Recombinant Scp1, phosphopeptide, malachite green phosphate absorbance | inhibition, % at 20 µM | 340,000 compounds, 0.88% hits | AID 493091;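 active = inhibition above about 50% at 20 µM, limit read from the data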;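 also: plate controls were DMSO wells with enzyme for no effect and wells lacking enzyme for full effect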
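Test system: SCP-1 phosphatase catalytic domain, residues 76-261 | Compound dosing: One concentration, 20 µM, with 1.0% DMSO | Schedule: 45 min room-temperature reaction, 5 min colour, 30 min stabiliser | Detection: Absorbance at 630 nm | Read-out basis: % inhibition of SCP-1 phosphate liberation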
STEP block – STEP (human) phosphatase inhibition; inhibition, % at 20 µM; AID 588621; 360,000 compounds, 0.25% hits; recombinant STEP, OMFP fluorogenic substrate, fluorescence;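 active = inhibition at 20 µM, scaled per plate between control wells, above about 37%, limit read from the data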;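 also: 0% = DMSO with enzyme and substrate and 100% = substrate only without enzyme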
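System: STEP (striatal-enriched tyrosine phosphatase) enzyme, cell-free; medium: Bis-Tris pH 6.0 buffer with DTT, detergent; dosing: 20 µM, 1% DMSO; times: reaction 20 min, ambient temperature; detection: fluorescence, 480/540 nm; read-out basis: normalized % inhibition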
SUMO1 PPI mod – SUMO1-SIM interaction modulation. inhibition, % at 20 µM. P63165. SUMO1 binding to a labelled peptide, TR-FRET, 1 h. 360,000 compounds, 0.33% hits; in the data active = inhibition above about 37%
Target sequence (P63165 whole entry, looked up): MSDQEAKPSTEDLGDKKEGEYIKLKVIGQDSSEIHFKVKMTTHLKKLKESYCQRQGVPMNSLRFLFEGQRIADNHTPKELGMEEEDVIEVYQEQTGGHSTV
CSN inh – CSN deneddylation inhibition; Q92905; Purified CSN, SCF-Nedd8-OG deneddylation, fluorescence polarization; 360,000 compounds, 0.38% hits; AID 651999; inhibition, % at 12.5 µM;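 active = pattern-corrected inhibition above about 35%, with an unprinted fluorescence ratio check between 0.5 and 1.5, limit read from the data, passing the limit was not always enough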;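 also: 0% = enzyme with substrate and 100% = substrate without enzyme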
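Detection – fluorescence polarization · System – HEK293T-derived human Csn5 enzyme · Controls – substrate-only high control, full reaction low control · Timing – 90 min, room temperature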
LMPTP inh – blocks human LMPTP phosphatase; inhibition, % at 20 µM; recombinant LMPTP-A, OMFP fluorogenic substrate, fluorescence intensity; 360,000 compounds, 0.22% hits; P24666;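 active = compounds that cut the enzyme signal by at least half of the control window in the single-dose screen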;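 also: plate controls were DMSO wells with enzyme plus substrate for no effect and substrate without enzyme for full effect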
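Test system – LMPTP-A enzyme · Amount – LMPTP-A at 0.625 nM final in the reaction · Buffer or medium – Bis-Tris pH 6.0, DTT, detergent · Reagent – OMFP 400 µM · Doses – single 20 µM dose · Schedule – reaction 50 min, room temperature, dark · Detection – fluorescence intensity of OMFP turnover product · Evaluation – percent inhibition versus substrate-only and uninhibited controls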
DNMT1 block – blocks human DNA methyltransferase DNMT1. DNMT1 molecular beacon, Hinp1I cleavage, fluorescence. inhibition (reported as % activation of signal), % at 10 µM. P26358. 360,000 compounds, 0.83% hits
DNMT1 interf DR – beacon fluorescence artifact, dose response counter-screen; shares compounds with DNMT1 block; molecular beacon fluorescence, spectral interference counter-screen; IC50, µM; 200 tested, under 10 active; AID 602382; call rule not given here
DNMT1 inh conf – confirmation of human DNMT1 inhibitors | shares compounds with DNMT1 block | DNMT1 molecular beacon HinP1I cleavage, fluorescence | inhibition, % at 10 µM | 2,300 compounds, 8% hits | AID 602385;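 active = average inhibition of at least 30% in the single-concentration confirmation test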
DNMT1 interf – beacon fluorescence artifact counter-screen | AID 602387 | DNMT1 molecular beacon spectral interference counterscreen, fluorescence 485/520 | activation (fluorescence interference), % at 10 µM | 2,300 compounds, 1% hits | shares compounds with DNMT1 block;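 active = activation of at least 30% at 10 µM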;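 also: DNMT1 catalytic domain with a HinP1I cleavage step and a FAM/dabcyl DNA beacon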
STEP conf – confirmation of human STEP phosphatase inhibitors | recombinant STEP, OMFP fluorogenic substrate, fluorescence | inhibition, % at 20 µM | AID 623866 | 520 compounds, 32% hits | shares compounds with STEP block; call rule not given here;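 also: 0% = enzyme with substrate plus DMSO and 100% = substrate without enzyme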
CSN deneddyl val – Csn5 (human) deneddylation inhibition, single-concentration validation; shares compounds with CSN inh; Csn5 deneddylation of SCF-Nedd8OG, fluorescence polarization, 90 min; inhibition, % at 16.6 µM; 540 compounds, 62% hits; AID 720654;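 also: 0% = DMSO with enzyme and 100% = no enzyme wells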
MMP2 cntr CSN – MMP-2 (human) inhibition, counter-screen for CSN hits | recombinant MMP-2, FRET substrate fluorescence, 60 min | 540 compounds, 33% hits | inhibition, % at 16.6 µM | shares compounds with CSN inh;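 active = corrected plate-normalized z-score of 5 or more, or -5 or less, or inhibition of 15% or more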;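 also: plate controls were DMSO wells with enzyme for no effect and buffer wells lacking MMP-2 for full effect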
Thrombin counter – thrombin (bovine) inhibition, counter-screen for CSN hits | shares compounds with CSN inh | bovine thrombin cleavage of Ub4-pepOG, fluorescence polarization | inhibition, % at 16.6 µM | 540 compounds, 49% hits | AID 720656;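 active = inhibition at or above a set limit, with a fluorescence interference ratio between 0.5 and a set maximum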
Target sequence (P00735 whole entry, looked up): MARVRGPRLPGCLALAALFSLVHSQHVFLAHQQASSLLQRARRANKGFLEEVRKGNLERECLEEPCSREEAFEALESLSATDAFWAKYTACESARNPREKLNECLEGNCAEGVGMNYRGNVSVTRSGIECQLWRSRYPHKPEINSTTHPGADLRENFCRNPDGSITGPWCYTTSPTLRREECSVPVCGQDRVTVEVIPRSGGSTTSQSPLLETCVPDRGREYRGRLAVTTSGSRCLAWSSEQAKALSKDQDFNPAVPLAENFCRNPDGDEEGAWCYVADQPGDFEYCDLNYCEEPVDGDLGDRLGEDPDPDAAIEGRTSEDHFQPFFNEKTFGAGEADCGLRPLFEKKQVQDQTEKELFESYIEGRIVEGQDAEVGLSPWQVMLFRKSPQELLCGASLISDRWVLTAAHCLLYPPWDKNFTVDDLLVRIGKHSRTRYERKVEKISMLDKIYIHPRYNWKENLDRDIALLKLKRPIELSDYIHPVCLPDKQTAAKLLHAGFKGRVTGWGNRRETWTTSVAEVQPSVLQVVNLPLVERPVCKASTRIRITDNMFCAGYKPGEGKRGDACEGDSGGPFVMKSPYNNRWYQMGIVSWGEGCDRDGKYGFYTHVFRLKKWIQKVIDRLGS
The depositor's hits bear a star; . = no result given; ! = not confirmed by another sample. Sampled rows, rich in hits. Any-hit rate of the full collection: about 1.9%. Rule as the data show it, unless noted: active = inhibition above about 50%; inactive = the rest.

SMILES	Scp1 inh	STEP block	SUMO1 PPI mod	CSN inh	LMPTP inh	DNMT1 block	DNMT1 inh conf	DNMT1 interf	CSN deneddyl val	MMP2 cntr CSN	Thrombin counter	others
COc1ccc(S(=O)(=O)N=C2C=C(C)C(=O)C(C)=C2)cc1	-7.3	45.1*	-2.5	-8.3	0.1	-7.8	.	.	.	.	.	STEP conf=-13.8
Cc1ccccc1N(C)S(=O)(=O)c1nnc(NC(=O)c2ccco2)s1	27.2	1.3	18.6	8.9	13.3	53.6*	3.1	0.9	.	.	.
COc1cc2c(cc1OC)C1CCc3cc4c(cc3C1N=C2)OCO4 (stereo not drawn)	.	5.7	-10.3	2.2	7.8	-2.9	.	.	.	.	.
COc1cc2c(C(=O)N(C)c3ccc(F)cc3)cn(C)c(=O)c2cc1OC	-9.1	-2.9	-2.6	3.5	0.6	0.3	.	.	.	.	.
COc1ccccc1/C=N/Nc1cc(C)nc2ccc(C)cc12	3.0	0.2	7.3	-2.1	0.6	3.4	.	.	.	.	.
CC(C)C[C@H]1CNC(=O)C(=O)N1C[C@H](Cc1ccc(O)cc1)NC(=O)CC12CC3CC(CC(C3)C1)C2	.	.	2.5	3.0	-1.1	.	.	.	.	.	.
O=C(c1ccc(CSc2nc3ccncc3[nH]2)cc1)N1CCCCCC1	-11.7	0.0	-3.4	-1.7	17.2	3.7	.	.	.	.	.
COc1ccc(CCNC(=O)C(=O)NCC2OCCN2S(=O)(=O)c2ccc3c(c2)OCCO3)cc1OC (stereo not drawn)	-7.3	1.9	2.4	3.1	-0.3	-2.0	.	.	.	.	.
Cc1cccc(NC(=O)CNC(=O)c2ccc(-n3cncn3)c([N+](=O)[O-])c2)c1C	-0.8	-0.7	-24.4	-1.1	-0.5	-4.2	.	.	.	.	.
COc1ccc2c(c1)[nH]c1c(=O)n(/N=C/c3ccc(OC)c(CN4CCCC4)c3)cnc12	-14.0	5.7	-0.9	3.2	19.9	-6.5	.	.	.	.	.
CCc1ccc(NC(=O)CNS(=O)(=O)c2c(C)noc2C)cc1	-13.9	-1.1	10.4	0.0	0.8	68.5*	2.8	0.8	.	.	.
O=C(/C=C/c1ccco1)Nc1cccc(C(=O)Nc2ccccc2C(=O)O)c1	58.1*	12.4	52.9*	42.0*	4.0	85.5*	11.5	0.3	54.2*	6.0	12.5
O=C(COc1coc(CN2CCN(c3ccc(F)cc3)CC2)cc1=O)Nc1ccccc1	1.4	-1.2	3.6	-3.4	0.7	-2.7	.	.	.	.	.
O=C(CCCN1C(=O)/C(=C\c2ccco2)SC1=S)Nc1ccc(O)cc1C(=O)O	68.8*	43.0*	63.5*	48.3*	9.2	98.6*	3.8	-2.5	65.9*	23.8*	23.4*
CCc1ccc(Nc2nc(N)nc(CSc3nc4ccccc4s3)n2)cc1	-10.5	43.4*	-2.3	0.6	-2.0	7.1	.	.	.	.	.	STEP conf=8.1
CCOC(=O)c1cnn(-c2ncnc3sc(C)c(C)c23)c1N	-5.6	69.6*	-4.2	-1.0	-0.4	-1.4	.	.	.	.	.	STEP conf=4.9
N#CCNC(=O)c1nn2c(C(F)(F)F)cc(-c3ccccc3)nc2c1Br	-9.1	-0.3	-15.0	2.4	0.0	-6.4	.	.	.	.	.
CCOCCCNC(=O)C1CCN(S(=O)(=O)N2CCCC2)CC1	-5.7	-1.5	1.3	-1.3	0.5	72.5*	3.3	3.7	.	.	.
CC(C)(C)c1ccc(C(=O)NNc2cc(Cl)cc(Cl)c2)cc1	12.0	1.5	-5.6	-0.9	0.6	4.6	.	.	.	.	.
COc1ccc(CNC(=O)c2cc3c(=O)n4ccccc4nc3n(Cc3cccnc3)c2=N)cc1	5.2	-3.2	-21.6	4.3	14.9	2.5	.	.	.	.	.
COc1ccc(-c2cc3c(=O)n(CC(=O)NCc4ccc(C)cc4)ncn3n2)cc1	-14.0	-3.9	-0.7	4.7	-0.6	33.6	.	.	.	.	.
CCN(CC(=O)Nc1ccccc1C(F)(F)F)C(=O)c1cc2c(s1)CCCCC2	-4.8	-1.1	0.3	3.6	0.6	0.8	.	.	.	.	.
O=C(CCN1CCC(c2ccc(Cl)s2)=N1)c1ccc(Cl)s1	-0.8	58.2*	6.1	0.4	11.6	19.5	.	.	.	.	.	STEP conf=-0.7
O=C(CCCn1c(SCC(=O)NC2CCCCC2)nc2ccccc2c1=O)NCC1CCCO1 (stereo not drawn)	-10.8	-2.0	3.2	0.1	-1.1	0.5	.	.	.	.	.
Cc1cc(/C=C2\SC(=S)NC2=O)c(C)n1C	-6.6	-3.8	42.7*	76.1*	7.4	91.9*	2.7	4.0	53.4*	23.8*	39.4*
SMILES	Scp1 inh	STEP block	SUMO1 PPI mod	CSN inh	LMPTP inh	DNMT1 block	DNMT1 inh conf	DNMT1 interf	CSN deneddyl val	MMP2 cntr CSN	Thrombin counter	others
CCNc1ccc(Br)cc(C(=O)/C=C/c2ccc3c(c2)OCO3)c1=O	5.8	4.2	21.6	47.4*	53.6*	89.3*	1.3	1.3	70.8*	-2.6	24.1*
COc1ccc(Cn2c(-c3ccccc3)nc3c(c(=O)c4ccccc4n3C)c2=O)cc1	5.5	4.4	11.4	25.5	4.6	37.5	.	.	.	.	.
CCOc1ccccc1N1CCN(C(=O)c2ccc3c(c2)OCO3)CC1	9.3	1.3	-0.3	-5.1	0.4	0.7	.	.	.	.	.
CSc1ccc(C2C(C#N)=C(N)Oc3c2ccc(=O)c2c(C)oc(C)c32)cc1 (stereo not drawn)	-7.5	6.1	21.5	49.0*	15.5	73.6*	4.4	5.7	95.3*	3.7	14.5
COC(=O)c1ccc(NC(=O)c2ccc(NC(=O)c3ccco3)cc2)cc1	7.0	14.7	54.4*	67.1*	47.9	57.8*	2.3	-1.4	103.9*	5.6	-6.4
COc1cc(NC(=O)c2ccccc2)ccc1NC(=O)c1cc2ccccc2o1	-4.5	0.5	-9.4	2.8	-1.2	24.7	.	.	.	.	.
COc1ccccc1CNC(=O)COC(=O)c1cc(-c2ccco2)nc2ccccc12	82.5*	23.4	13.4	49.0*	43.1	99.8*	27.5	2.0	.	12.0	6.2	DNMT1 interf DR=>99
